Results published in paper PMC5576345 (Chemical communications (Cambridge, England), 2017).
Like-named read-outs stand apart in the source and are kept apart here.

Key:
[1] = system: BSF T. brucei; assay: Growth inhibition of BSF T. brucei cultures; format: cell-based, Trypanosoma brucei; conditions: for EC50: read-out: BSF EC50, dose-response in triplicate, 384-well format
Method in brief: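 Bloodstream-form T. brucei cultures were treated in triplicate with test compound at 10 μM, with DMSO vehicle as negative control and a reference inhibitor as positive control on each plate. Percent growth inhibition was calculated against DMSO-treated parasites on the same plate. Compounds giving >50% inhibition at 10 μM went to triplicate dose-response curves, and the EC50 was fitted as the concentration killing 50% of parasites.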

[2] = molecular target: rTbHK1 (recombinant T. brucei hexokinase 1); assay: rTbHK1 enzyme inhibition assay; format: biochemical, Trypanosoma brucei; conditions: read-out: TbHK1 IC50; dose-response
Method in brief: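 Recombinant TbHK1 was expressed in and isolated from Escherichia coli or yeast. The purified enzyme was tested in triplicate for percent inhibition at 10 μM test compound. IC50 was taken as the concentration giving 50% inhibition of TbHK1 activity.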

[3] = molecular target: rTbHK1 (recombinant T. brucei hexokinase 1); conditions: read-out: rTbHK1 IC50; initial round of SAR study; cited from earlier work
[4] = system: BSF T. brucei; conditions: cited from earlier work
[5] = system: mammalian hexokinase; conditions: cited from earlier work
[6] = system: human cell lines; conditions: cited from earlier work

`N=C(N)c1ccc(OCCCCCOc2ccc(C(=N)N)cc2)cc1` [pentamadine] gave an EC50 [1] of 3 ± 1 nM.

For `CC(C)(C)c1ccc(C(=O)Nc2cc(Cl)c(Br)cc2C(=O)O)cc1` [Compound 2], the IC50 [2] was 980 ± 67 nM, the “%BSF Growth Inhibition (10 μM)” value ([1]; 10 μM, triplicate, vs DMSO controls) was 6.9 ± 3.0% and the EC50 [1] was over 10000 nM. The IC50 [3] was 980 ± 70 nM, the “Trypanocidal activity against whole-cell BSF parasites (result in words)” value [4] was “not an effective trypanocide” and the “Impact on a mammalian hexokinase” value [5] was “no impact”. The “Toxicity toward human cell lines” value [6] was “no appreciable toxicity”.
